We go through 30 sequences from the array DNA melting data of Ke et al. (doi:10.1101/2024.01.08.574731).

Series [1] can be described thus: folding enthalpy; higher = less favourable; fluorescence melt of hairpins on a sequencing array, two-state fit. Particulars: sodium 0.088 M. The procedure, abridged: (§1)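 In 50 mM Na-HEPES pH 8.0 containing 25 mM NaCl, hairpins from the library on a sequenced MiSeq flow cell were imaged for Cy3 fluorescence at 2.5 °C steps up to 60 °C, with Cy3 and quencher oligos annealed. After normalisation to pre-quench Cy3 and to control constructs, two-state fits with bootstrapping gave melting temperature and folding enthalpy. Four replicates were combined by inverse-variance weighting, and fitted temperatures were shifted up by 9.35 °C to match UV melts.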

Series [2] is described as follows: melting temperature; fluorescence melt of hairpins on a sequencing array, two-state fit, raised by 9.35 °C to match UV melts. Particulars: sodium 0.088 M. The procedure, abridged:
as §1

In the case of GCTAAAGAAATTTAGC ((((((....)))))), the folding enthalpy in series [1] was -28.8 kcal/mol. For the same sequence, the Tm in series [2] was determined as 41.7 °C.
For GCTAACCGAAAGGTAGC (((.(((....)))))), the folding enthalpy in series [1] is -31.9 kcal/mol. In addition, the Tm in series [2] was found to be 55.3 °C.
As to GCTAACGAAAGTTGCAGC ((((((....)))..))), the folding enthalpy in series [1] is -15.5 kcal/mol. Moreover, the Tm in series [2] is 39 °C.
Consider GCTAACGGAAACGTCAGC (((.(((....))).))), for which, in series [1], the folding enthalpy is -26.6 kcal/mol. Moreover, in series [2], the Tm is 42.1 °C.
Consider GCTAAGCGAAAGCCTGGC ((.(.((....)).).)), for which the folding enthalpy in series [1] is -17.9 kcal/mol. For the same sequence, in series [2], the Tm is 35.5 °C.
GCTAAGCGAAAGCGTCGC ((.(.((....)).).)): in series [1], the folding enthalpy is -14 kcal/mol. Besides, the Tm in series [2] was 45.8 °C.
Regarding GCTAAGCGAAAGCTAGC (((.(((....)))))), the folding enthalpy in series [1] is -31.8 kcal/mol. The Tm in series [2] is 56.1 °C.
Turning to GCTAAGCGAAAGCTCAGC (((.(((....))).))), the folding enthalpy in series [1] is -31.6 kcal/mol. In addition, in series [2], the Tm was 48 °C.
In the case of GCTAAGCGAAAGCTGTGC ((..(((....)))..)), in series [1], the folding enthalpy is -18.1 kcal/mol. Moreover, the Tm in series [2] amounted to 48.6 °C.
The corresponding values for GCTAAGCGAAAGCTTGGC ((.((((....)))).)) are -34.3 kcal/mol and 62.9 °C.
GCTAAGGGAAACCCTAGC ((((.((....)).)))): in series [1], the folding enthalpy is -32.5 kcal/mol. Besides, the Tm in series [2] was found to be 42.7 °C.
Regarding GCTAAGGGAAACCTCAGC (((.(((....))).))), the folding enthalpy in series [1] is -27.4 kcal/mol. In addition, the Tm in series [2] worked out at 34.2 °C.
The matching figures for GCTAAGGGAAACTTTGGC ((.((.(....).)).)): -10.8 kcal/mol and 27.9 °C.
Turning to GCTAATGCGAAAGCAAGC (((..(((....)))))), the folding enthalpy in series [1] is -16.4 kcal/mol. In addition, in series [2], the Tm came out at 36.1 °C.
In the case of GCTAATGGAAACATCAGC (((.(((....))).))), the folding enthalpy in series [1] was -22.2 kcal/mol. For the same sequence, in series [2], the Tm came out at 32.5 °C.
For GCTAATGGAAACATTAGC (((((((....))))))), the folding enthalpy in series [1] is -45.4 kcal/mol. Moreover, the Tm in series [2] worked out at 56 °C.
GCTACACGAAAGTGAAGC (((.(((....))).))): the folding enthalpy in series [1] was -35.3 kcal/mol. In addition, the Tm in series [2] came to 54.2 °C.
As for GCTACAGGAAACTGTGGC ((.((((....)))).)), in series [1], the folding enthalpy is -39 kcal/mol. Also, in series [2], the Tm came out at 51.8 °C.
With GCTACATCGAAAGATAGC (((..(((....)))))), the folding enthalpy in series [1] is -16.7 kcal/mol. Further, the Tm in series [2] turned out to be 33.8 °C.
The matching figures for GCTACCCGAAAGGGAAGC (((.(((....))).))): -32.5 kcal/mol and 58.6 °C.
As to GCTACCCGAAAGGGCAGC (((.(((....))).))), the folding enthalpy in series [1] was -32.9 kcal/mol. Further, in series [2], the Tm came out at 57.8 °C.
Turning to GCTACCGAAAGGTAAAGC ((((((....)))..))), the folding enthalpy in series [1] was -19.8 kcal/mol. In addition, the Tm in series [2] turned out to be 46.8 °C.
As for GCTACCGAAAGGTCAAGC ((((((....)))..))), the folding enthalpy in series [1] is -14.9 kcal/mol. Moreover, in series [2], the Tm worked out at 39.1 °C.
GCTACCGAAAGGTCAGC ((((((....))).))): the folding enthalpy in series [1] is -21.4 kcal/mol. In series [2], the Tm worked out at 48.7 °C.
Regarding GCTACCGAAAGGTCTAGC ((((((....)))..))), in series [1], the folding enthalpy is -14.9 kcal/mol. Further, the Tm in series [2] stood at 36.6 °C.
For the sequence GCTACCGAAAGGTGAAGC ((((((....)))..))), the folding enthalpy in series [1] is -19 kcal/mol. Further, the Tm in series [2] came to 42 °C.
Consider GCTACCGAAAGGTGCAGC ((((((....)))..))), for which, in series [1], the folding enthalpy is -12.6 kcal/mol. Besides, the Tm in series [2] came out at 43.5 °C.
Turning to GCTACCGAAAGGTTGAGC ((((((....)))..))), in series [1], the folding enthalpy is -18.2 kcal/mol. Besides, in series [2], the Tm came to 38.8 °C.
The matching figures for GCTACCGGAAACGGCAAC (.(.(((....))).).): -8.04 kcal/mol and 18.5 °C.
Consider GCTACCGGAAACGGTAAC (.(((((....))))).), for which, in series [1], the folding enthalpy was -12.9 kcal/mol. The Tm in series [2] came to 37.2 °C.
